# Experimental data as given in ChEMBL document CHEMBL5661966, “Aurora B couples chromosome alignment with anaphase by targeting BubR1, Mad2, and Cenp-E to kinetochores” (J Cell Biol, 2003).
# The source made the active and inactive calls. The calls are words filed in the database; no cut-off is given here.
# Assays:
# [1] = Inhibition of reassociation of kinetochore with BubR1 in human DLD-1 cells assessed as BubR1/ACA fluorescence ratio measured for 40 mins (reference value: 2.23+/-1.21); type: functional
# [2] = Inhibition of reassociation of kinetochore with BubR1 in human DLD-1 cells assessed as inter-kinetochore distance measured for 40 mins (reference value: 0.89+/-0.20 uM); type: functional
# HeLa [3] = test: Induction of cell cycle arrest in human HeLa cells assessed as mitotic index measured after 6 hrs relative to control; type: functional
# DLD-1 [4] = test: Effect on human DLD-1 cells assessed as reduction in kinetochore bound CenP-E measured after 1 hr by immunofluorescence imaging analysis; type: functional, cell-based
# DLD-1 [5] = test: Inhibition of chromosome alignment in human DLD-1 cells assessed as reduction of metaphase and anaphase spindle proportion for 1 hr; type: functional, cell-based
# HeLa [6] = test: Induction of mitosis in human HeLa cells assessed as peaked mitotic index at 10 hrs by flow cytometric analysis; type: functional, cell-based
# hTERT-HME1 = test: Induction of endoreduplication in human HME cells measured after 48 hrs; type: functional, cell-based
# HeLa [7] = test: Induction of mitosis in human HeLa cells assessed as cyclin B1 level at 18 hrs by flow cytometric analysis; type: functional, cell-based
# HeLa [8] = test: Effect on nocodazole pretreated human HeLa cells assessed as compromising of microtubule polymerization induced spindle check point function; type: functional, cell-based
# DLD-1 [9] = test: Effect on human DLD-1 cells assessed as localization of survivin to centromere measured after 1 hr by immunofluorescence imaging analysis; type: functional, cell-based
# HeLa [10] = test: Induction of cell cycle arrest in human HeLa cells assessed as increase in cyclin B1 level measured after 1 hr by immunoblot analysis; type: functional, cell-based
# Outline: (§1)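 Mitotic HeLa cells were collected by selective detachment after a 12-h nocodazole block, washed free of nocodazole, and replated in the drug combinations. Cells were harvested at set times. Mitotic index was scored by MPM-2 reactivity, cyclin B1 was measured by immunoblot, and DNA content was read as histograms.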
# [11] = biological target: Mitotic checkpoint serine/threonine-protein kinase BUB1 beta (Homo sapiens) (UniProt O60566); test: Inhibition of BubR1 phosphorylation in mitotic human HeLa cells released from G1/S blocks by immunoblotting analysis; type: cell-based
# Chain of Mitotic checkpoint serine/threonine-protein kinase BUB1 beta (Homo sapiens) (O60566 whole entry): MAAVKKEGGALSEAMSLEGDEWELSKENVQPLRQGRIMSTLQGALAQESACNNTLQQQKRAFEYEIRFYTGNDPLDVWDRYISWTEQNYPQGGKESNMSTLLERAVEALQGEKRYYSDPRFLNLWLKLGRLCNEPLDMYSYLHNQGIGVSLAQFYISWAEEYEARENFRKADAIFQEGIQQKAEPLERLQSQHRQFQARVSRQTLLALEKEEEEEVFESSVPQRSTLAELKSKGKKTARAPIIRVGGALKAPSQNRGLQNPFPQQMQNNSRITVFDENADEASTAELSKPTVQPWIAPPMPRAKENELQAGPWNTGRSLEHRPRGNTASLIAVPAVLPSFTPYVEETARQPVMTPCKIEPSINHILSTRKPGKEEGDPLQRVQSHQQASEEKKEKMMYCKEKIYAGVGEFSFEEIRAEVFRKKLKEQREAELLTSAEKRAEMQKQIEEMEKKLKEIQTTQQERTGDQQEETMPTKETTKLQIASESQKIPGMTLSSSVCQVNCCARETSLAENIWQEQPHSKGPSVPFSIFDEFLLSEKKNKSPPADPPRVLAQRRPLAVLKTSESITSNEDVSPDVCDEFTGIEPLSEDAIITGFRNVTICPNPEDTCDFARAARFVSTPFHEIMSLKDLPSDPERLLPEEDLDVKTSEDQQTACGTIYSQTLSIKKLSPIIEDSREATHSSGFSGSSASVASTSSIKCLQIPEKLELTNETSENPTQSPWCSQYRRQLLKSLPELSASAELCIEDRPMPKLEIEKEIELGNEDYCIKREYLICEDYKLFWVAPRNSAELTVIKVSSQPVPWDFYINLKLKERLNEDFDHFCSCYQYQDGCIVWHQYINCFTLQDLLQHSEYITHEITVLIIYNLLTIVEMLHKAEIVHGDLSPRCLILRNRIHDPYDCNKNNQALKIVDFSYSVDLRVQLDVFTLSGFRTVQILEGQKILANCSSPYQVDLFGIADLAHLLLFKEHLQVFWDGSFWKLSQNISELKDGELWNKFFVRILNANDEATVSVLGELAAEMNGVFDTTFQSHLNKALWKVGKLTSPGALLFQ
# DLD-1 [12] = test: Effect on human DLD-1 cells assessed as reduction in kinetochore bound Mad2 measured after 1 hr by immunofluorescence imaging analysis; type: functional, cell-based
# DLD-1 [13] = test: Induction of cell cycle arrest in human DLD-1 cells assessed as accumulation of cells at mitotic stage upto 6 hrs by SEM analysis; type: functional, cell-based
# DLD-1 (Homo sapiens) = test: Effect on paclitaxel pretreated human DLD-1 cells assessed as compromising of microtubule polymerization induced spindle check point function
# DLD-1 [14] = test: Inhibition of sister chromatid separation in human DLD-1 cells; type: functional, cell-based
# DLD-1 [15] = test: Effect on human DLD-1 cells assessed as reduction in kinetochore bound BubR1 measured after 1 hr by immunofluorescence imaging analysis; type: functional, cell-based
# DLD-1 [16] = test: Effect on human DLD-1 cells assessed as localization of Aurora B to centromere measured after 1 hr by immunofluorescence imaging analysis; type: functional, cell-based
# [17] = biological target: Mitotic checkpoint serine/threonine-protein kinase BUB1 beta (Homo sapiens) (UniProt O60566); test: Inhibition of BubR1 immunoprecipitate phosphorylation in mitotic human HeLa cells released from G1/S blocks; type: cell-based
# HeLa [18] = test: Induction of cell cycle arrest in 12 hrs nocodazole block pretreated human HeLa cells assessed as mitotic stage exit in presence of nocodazole measured after 4 hrs; type: functional, cell-based
# Outline: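 HeLa cells were held in a nocodazole block for 2 or 12 h, and mitotic cells were harvested. They were replated in nocodazole alone or nocodazole plus test drug. Mitotic index was scored by MPM-2 reactivity after 4 h.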
# A549 = test: Induction of endoreduplication in human A549 cells measured after 48 hrs; type: functional, cell-based
# DLD-1 [19] = test: Effect on human DLD-1 cells assessed as reduction in fluorescence intensity of kinetochore bound BubR1/ACA ratio in presence of nocodazole measured by immunofluorescence imaging analysis relative to control; type: functional; parameters: scale not given: the % may be the effect or the level left
# DLD-1 [20] = test: Inhibition of chromosome alignment in human DLD-1 cells assessed as abnormal chromosome appearance upto 6 hrs; type: functional, cell-based
# [21] = biological target: Mitotic checkpoint serine/threonine-protein kinase BUB1 beta (Homo sapiens) (UniProt O60566); test: Inhibition of BubR1 phosphorylation in mitotic human HeLa cells released from G1/S blocks in presence of nocodazole by immunoblotting analysis; type: cell-based
# HeLa [22] = test: Induction of cell cycle arrest in human HeLa cells assessed as increase in cyclin B1 level measured after 2 hrs by immunoblot analysis; type: functional, cell-based; outline: as §1
# HeLa [23] = test: Induction of cell cycle arrest in human HeLa cells assessed as accumulation of cells at mitotic stage measured after 2 hrs; type: functional, cell-based; outline: as §1
structure (smiles),measurement,setting,value
CC(=O)O[C@H]1C(=O)[C@@]2(C)[C@H]([C@H](OC(=O)c3ccccc3)[C@]3(O)C[C@H](OC(=O)[C@H](O)[C@@H](NC(=O)c4ccccc4)c4ccccc4)C(C)=C1C3(C)C)[C@]1(OC(C)=O)CO[C@@H]1C[C@@H]2O [PACLITAXEL],Activity,[1],3.86
same,inter-kinetochore distance,[2],0.58 µm
same,Activity,HeLa [3],~25%
COc1cc2c(Nc3ccc(NC(=O)c4ccccc4)cc3)ncnc2cc1OCCCN1CCOCC1,Activity,DLD-1 [4],Active
same,inhibition,DLD-1 [5],Active
same,Activity,HeLa [6],Active
same,Activity,hTERT-HME1,Active
same,Activity,HeLa [7],Active
same,Activity,HeLa [8],Active
same,Activity,DLD-1 [9],Active
same,Activity,HeLa [10],Active
same,inhibition,[11],Active
same,Activity,DLD-1 [12],Active
same,Activity,DLD-1 [13],Active
same,Activity,DLD-1 (Homo sapiens),Active
same,inhibition,DLD-1 [14],inactive
same,Activity,DLD-1 [15],Active
same,Activity,DLD-1 [16],Active
same,inhibition,[17],inactive
same,Activity,HeLa [18],Active
same,Activity,A549,Active
same,Activity,DLD-1 [19],0%
same,inhibition,DLD-1 [20],Active
same,inhibition,[21],Active
COC(=O)Nc1nc2cc(C(=O)c3cccs3)ccc2[nH]1 [NOCODAZOLE],Activity,HeLa [22],Active
same,Activity,HeLa [7],Active
same,Activity,DLD-1 [13],Active
same,Activity,HeLa [3],~25%
same,Activity,HeLa [23],Active
